We go through 2 molecules from ChEMBL document CHEMBL4613270, “Structure-Activity Relationship Study Enables the Discovery of a Novel Berberine Analogue as the RXRα Activator to Inhibit Colon Cancer” (J Med Chem, 2020).

pIC50: −log10 of the molar value. Activity calls are given as the source filed them. The calls are words filed in the database; no cut-off is given here.

The pIC50 is the IC50 on a negative log10 scale, so that one unit is a factor of ten. Lower therefore signals a large IC50. One may read the Tmax as the time at which the peak concentration occurs.

In data set [1] the target is T1, Retinoic acid receptor RXR-alpha (Homo sapiens) (UniProt P19793).
T1 sequence (whole entry): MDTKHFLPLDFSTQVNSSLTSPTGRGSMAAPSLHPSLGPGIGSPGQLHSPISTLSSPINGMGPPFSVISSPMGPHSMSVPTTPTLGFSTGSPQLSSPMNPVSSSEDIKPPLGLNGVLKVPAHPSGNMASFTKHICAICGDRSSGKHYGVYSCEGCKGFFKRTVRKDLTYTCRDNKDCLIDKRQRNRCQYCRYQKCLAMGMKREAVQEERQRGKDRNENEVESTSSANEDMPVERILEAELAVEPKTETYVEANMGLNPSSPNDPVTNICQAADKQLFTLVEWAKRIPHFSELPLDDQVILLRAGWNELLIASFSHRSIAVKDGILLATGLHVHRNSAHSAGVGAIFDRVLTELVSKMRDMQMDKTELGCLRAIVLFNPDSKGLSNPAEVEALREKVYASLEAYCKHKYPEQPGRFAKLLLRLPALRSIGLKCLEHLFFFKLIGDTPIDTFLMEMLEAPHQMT
Briefly: Activation of RXRalpha (unknown origin) expressed in human KM12C cells co-expressing beta-catenin and c-Cbl assessed as induction of beta-caten interaction with c-Cbl at 25 to 50 uM incubated for 15 hrs by mammalian two-hybrid assay. The data set is classed as cell-based. The procedure, abridged:
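Mammalian two-hybrid: cells co-transfected by lipofection with pBIND-β-catenin/S33Y plus pACT-RXRα (RXRα–β-catenin) or pACT-c-Cbl (β-catenin–c-Cbl); 20 h after transfection, compound added for 15 h; cells lysed in passive lysis buffer, 4 °C, 1 h; firefly and Renilla luciferase read by dual-luciferase kit.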

Data set [2] addresses T1, Retinoic acid receptor RXR-alpha (Homo sapiens). Briefly: Activation of RXRalpha in human HCT116 cells assessed as increase in p21 (WAF1/CIP1) protein expression at 30 to 60 uM incubated for 15 hrs by Western blot analysis. The data set is classed as cell-based. Conditions: HCT-116. (Immunoblotting shows a protein as a band on a membrane.)
The target is the same in data set [3]. Description: Induction of conformational changes in His-tagged RXRalpha LBD (unknown origin) expressed in Escherichia coli strain BL21 (DE3) at 5 uM by circular dichroism spectroscopic assay. The procedure, abridged: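 His-RXRα-LBD expressed in E. coli BL21(DE3) (0.1 mM IPTG, 16 °C, 16 h), Ni-NTA purified, diluted to 1 µM in 0.01 M phosphate buffer; compound 5 µM (0.01% DMSO). CD spectra recorded 180-260 nm at 25 °C, 0.1 cm path, 1 nm bandwidth, 20 nm/min, 5 min after compound addition.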
Background: Circular dichroism is the unequal absorption of left and right circularly polarised light.

In data set [4] the test system is KM12C. Description: Activation of RXRalpha R371S mutant LBD (unknown origin) expressed in human KM12C cells at 50 uM incubated for 15 hrs by luciferase reporter gene assay. Format: cell-based. The procedure, abridged: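 KM12C cells co-transfected with pG5luc and pBIND-RXRα-LBD (wild type or mutants) using Lipofectamine 2000. Twenty hours after transfection, compound added at 50 μM for 15 h. Cells lysed in passive lysis buffer (4 °C, 1 h), then firefly and Renilla luciferase read by dual-luciferase assay. Basal level normalized to 1.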
(In a reporter assay the amount or activity of a reporter protein is the signal.)

Data set [5] concerns the target T1, Retinoic acid receptor RXR-alpha (Homo sapiens). Briefly: In-vivo activation of RXRalpha in BALB/c mouse xenografted with human KM12C cells assessed as effect on PCNA protein expression at 100 mg/kg, ig dosed daily for 15 days by immunohistochemistry analysis. Format: functional, organism-based.
A short description of data set [6]: Toxicity in BALB/c mouse xenografted with human KM12C cells assessed as effect on biochemical parameter by measuring urea […] level at 100 mg/kg, ig dosed daily for 15 days by automatic chemistry analyzer based analysis (reference value: 8.21 +/- 0.26 mmol/L). Conditions: in vivo, po, 360 h. Format: organism-based.
In data set [7] the target is T1, Retinoic acid receptor RXR-alpha (Homo sapiens). Briefly: In-vivo activation of RXRalpha in BALB/c mouse xenografted with human KM12C cells assessed as induction of beta-catenin protein degradation at 100 mg/kg, ig dosed daily for 15 days by Western blot analysis. Format: functional, organism-based.
The target is the same in data set [8]. Description: Activation of RXRalpha in human SW620 cells assessed as reduction in c-Myc protein expression at 40 to 80 uM incubated for 15 hrs by Western blot analysis. The data set is classed as cell-based. To be noted: SW-620.
The subject of data set [9] is SW-620. Briefly: Inhibition of cell proliferation of human SW620 cells incubated for 15 hrs by MTT assay. The data set is classed as functional, cell-based. Conditions: SW-620, 15 h. The procedure, abridged:
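Cells plated at 1×10⁴ per well, incubated overnight at 37 °C, then exposed to a concentration series for 15 h. MTT (5 mg/mL stock) added for 4 h at 37 °C. Formazan dissolved in DMSO and absorbance read at 570 nm. IC50 derived from the dose-response curve.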

In data set [10] the target is T1, Retinoic acid receptor RXR-alpha (Homo sapiens). Briefly: In-vivo activation of RXRalpha in BALB/c mouse xenografted with human KM12C cells assessed as reduction in c-Myc protein expression at 100 mg/kg, ig dosed daily for 15 days by Western blot analysis. Format: functional, organism-based. The procedure, abridged:
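KM12C cells (1×10^6 per mouse in 100 μL HBSS) injected subcutaneously into both flanks of nude mice; after seven days, randomized to three groups, dosed intragastrically once daily for 15 days with vehicle (CMC-Na) or 100 mg/kg compound; mice euthanized and tumors removed for analysis.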

Data set [11] can be described thus: Tmax in Sprague-Dawley rat at 100 mg/kg, ig measured after 0.083 to 36 hrs by LC-MS/MS analysis. The data set is classed as ADME, organism-based. To be noted: in vivo, po. The procedure, abridged:
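SD rats (200 ± 20 g) randomized to three groups; single intragastric dose of 100 mg/kg or vehicle (0.5% CMC-Na). Tail-vein blood (0.5 mL) drawn at 0.083, 0.25, 0.5, 1, 2, 4, 8, 12, 24 and 36 h. Plasma separated by centrifugation at 2000 rpm for 10 min, frozen at -80 °C, then quantified by LC-MS/MS.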

Data set [12] addresses T1, Retinoic acid receptor RXR-alpha (Homo sapiens). Briefly: Activation of RXRalpha in human HCT116 cells assessed as […] crease in p21 (WAF1/CIP1) mRNA expression at 30 to 60 uM incubated for 15 hrs by real-time PCR analysis. Conditions: HCT-116. The data set is classed as cell-based.
The target is the same in data set [13]. Briefly: Activation of RXRalpha in human SW620 cells assessed as increase in p21 (WAF1/CIP1) protein expression at 40 to 80 uM incubated for 15 hrs by Western blot analysis. Format: cell-based. To be noted: SW-620.
For data set [14] the target is unchanged. Briefly: Activation of RXRalpha in human SW620 cells assessed as reduction in Cdc2 protein expression at 40 to 80 uM incubated for 15 hrs by Western blot analysis. Format: cell-based. To be noted: SW-620.
Data set [15] has the same target. Briefly: Activation of RXRalpha in human HCT116 cells assessed as reduction in Cdc2 protein expression at 30 to 60 uM incubated for 15 hrs by Western blot analysis. To be noted: HCT-116. The data set is classed as cell-based.
For data set [16] the target is unchanged. Description: Activation of RXRalpha in human SW620 cells assessed as […] crease in p21 (WAF1/CIP1) mRNA expression at 40 to 80 uM incubated for 15 hrs by real-time PCR analysis. Format: cell-based. To be noted: SW-620.
The target is the same in data set [17]. Description: Activation of RXRalpha in human KM12C cells assessed as […] crease in p21 (WAF1/CIP1) mRNA expression at 25 to 50 uM incubated for 15 hrs by real-time PCR analysis. The data set is classed as cell-based.

For `COc1ccc2cc3[n+](cc2c1OC)CCc1cc2c(cc1-3)OCO2.[Cl-]` [BERBERINE CHLORIDE], the result in data set [1], in data set [2], in data set [3], in data set [5], in [7] and in [8] was Active. The result in data set [10], in data set [12], in data set [13], in data set [14], in data set [15] and in data set [16] was Active. The outcome in [17] was Active. The result in data set [4] was inactive. In addition, in data set [6], the Activity was determined as 8.08 mmol/L. Besides, in data set [9], the pIC50 was 3.90. In data set [11], the Tmax came out at 2 h.

`COc1ccc2c(c1)CC[n+]1cc3c(OC)cccc3cc1-2.[Cl-]`: the outcome in [1], in data set [2], in data set [3], in [5], in [7] and in [8] was Active. The outcome in [10], in data set [12], in [13], in data set [14], in data set [15] and in data set [16] was Active. Moreover, the result in data set [17] was Active. For the same molecule, the outcome in data set [4] was inactive. In data set [6], the Activity is given as 8.39 mmol/L. The pIC50 in data set [9] is 4.44. For the same molecule, in data set [11], the Tmax was determined as 2 h.
